This is an account of results in ChEMBL document CHEMBL1157137, “Design, synthesis and biological evaluation of piperazine analogues as CB1 cannabinoid receptor ligands” (Bioorg Med Chem, 2008).

Where only a bound is given, the exact number is not on record here.

Assay [1] concerns the target Cannabinoid receptor 1 (Rattus norvegicus, UniProt P20272). Put plainly: Displacement of [3H]CP-55940 from CB1 receptor in Sprague-Dawley rat cerebella membrane. An outline of the steps:
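Male Sprague–Dawley rat (200–300 g) cerebellar membranes incubated with 3 nM [3H]CP55,940 and varied ligand concentrations in TME buffer with 0.5% fatty-acid-free BSA, 1 h at 30 °C. Filtered over PEI-soaked GF/B filters, washed five times with ice-cold buffer containing 0.1% BSA, then counted by liquid scintillation. IC50 from single determinations.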

In the next assay the target is Cannabinoid receptor 2 (Homo sapiens, UniProt P34972). Put plainly: Displacement of [3H]WIN-55212-2 from human CB2 receptor expressed in CHOK1 cells. Type of assay: cell-based, CHO-K1. An outline of the steps:
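Membranes were from CHO K-1 cells transfected with human CB2. They were incubated with 3 nM [3H]WIN55,212-2 and varied ligand concentrations in TME/0.5% fatty-acid-free BSA, 1 h at 30 °C. Bound ligand was separated on 0.1% PEI-soaked GF/B filters, washed five times with ice-cold 0.1% BSA buffer, and counted by scintillation. IC50 from single determinations.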

For assay [2], the target named is Cannabinoid receptor 1 (Homo sapiens, UniProt P21554). Briefly: Antagonist activity at human CB1 receptor expressed in CHOK1 cells by luciferase assay. The class given is functional, cell-based, CHO-K1.
Chain of Cannabinoid receptor 1 (Homo sapiens, UniProt P21554) (P21554 whole entry): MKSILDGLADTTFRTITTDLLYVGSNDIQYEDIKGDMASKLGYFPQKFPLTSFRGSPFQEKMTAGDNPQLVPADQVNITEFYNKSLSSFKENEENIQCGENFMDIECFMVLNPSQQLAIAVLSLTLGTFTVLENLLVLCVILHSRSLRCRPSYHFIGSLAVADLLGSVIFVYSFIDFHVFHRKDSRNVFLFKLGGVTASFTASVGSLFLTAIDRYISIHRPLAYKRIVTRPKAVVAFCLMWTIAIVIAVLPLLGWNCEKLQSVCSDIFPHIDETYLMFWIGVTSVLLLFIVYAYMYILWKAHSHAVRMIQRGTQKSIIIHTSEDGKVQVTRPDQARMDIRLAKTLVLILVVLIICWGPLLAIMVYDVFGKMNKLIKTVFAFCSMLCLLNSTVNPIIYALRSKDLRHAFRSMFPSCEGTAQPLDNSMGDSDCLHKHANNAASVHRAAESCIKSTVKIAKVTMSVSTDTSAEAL

Chain of Cannabinoid receptor 1 (Rattus norvegicus, UniProt P20272) (P20272 whole entry): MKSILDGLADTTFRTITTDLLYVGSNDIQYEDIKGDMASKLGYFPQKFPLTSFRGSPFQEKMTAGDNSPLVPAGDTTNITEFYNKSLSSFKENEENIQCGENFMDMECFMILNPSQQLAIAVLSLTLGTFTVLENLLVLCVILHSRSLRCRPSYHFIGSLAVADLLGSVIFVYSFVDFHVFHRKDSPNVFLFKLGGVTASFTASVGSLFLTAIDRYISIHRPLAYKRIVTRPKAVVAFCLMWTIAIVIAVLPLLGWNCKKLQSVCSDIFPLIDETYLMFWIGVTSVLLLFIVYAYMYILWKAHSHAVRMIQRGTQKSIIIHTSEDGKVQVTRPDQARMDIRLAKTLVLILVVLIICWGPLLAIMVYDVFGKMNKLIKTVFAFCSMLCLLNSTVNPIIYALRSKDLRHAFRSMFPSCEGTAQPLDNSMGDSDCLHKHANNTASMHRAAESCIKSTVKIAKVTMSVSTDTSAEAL
Chain of Cannabinoid receptor 2 (P34972 whole entry): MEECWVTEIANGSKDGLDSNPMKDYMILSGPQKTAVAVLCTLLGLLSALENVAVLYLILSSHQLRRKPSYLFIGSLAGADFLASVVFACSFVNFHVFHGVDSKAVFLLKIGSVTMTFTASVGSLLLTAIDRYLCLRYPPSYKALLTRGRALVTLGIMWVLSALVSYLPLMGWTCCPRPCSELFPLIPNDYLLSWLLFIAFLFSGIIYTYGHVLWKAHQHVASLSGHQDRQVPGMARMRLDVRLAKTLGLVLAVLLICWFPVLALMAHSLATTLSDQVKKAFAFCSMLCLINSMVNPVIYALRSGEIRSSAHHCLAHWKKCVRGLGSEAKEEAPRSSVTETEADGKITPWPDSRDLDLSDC

With `CC(C)(C)NC(=O)N1CCN(C(c2ccc(Cl)cc2)c2ccccc2C(F)(F)F)CC1` (stereo not drawn), on Cannabinoid receptor 1 [1], the IC50 worked out at 2050 nM.
With `O=C(NC1CCCCC1)N1CCN(C(c2ccc(Cl)cc2)c2ccccc2Cl)CC1` (stereo not drawn), the IC50 on Cannabinoid receptor 1 [1] is 72.8 nM; at Cannabinoid receptor 2, > 10000 nM; against Cannabinoid receptor 1 [2], 128 nM.
Consider `O=C(NCC1CCCCC1)N1CCN(C(c2ccc(Br)cc2)c2ccccc2Cl)CC1` (stereo not drawn), for which the IC50 at Cannabinoid receptor 1 [1] is 127 nM; on Cannabinoid receptor 2 it was > 10000 nM; on Cannabinoid receptor 1 [2], 146 nM.
Take `O=C(NC1CCCCCC1)N1CCN(C(c2ccc(Br)cc2)c2ccccc2Cl)CC1` (stereo not drawn): the values for the IC50 on Cannabinoid receptor 1 [1], on Cannabinoid receptor 2 and at Cannabinoid receptor 1 [2] were 82.3 nM, > 10000 nM and 49.4 nM, respectively.
The like results for `O=C(NCC1CCCCC1)N1CCN(C(c2ccc(Cl)cc2)c2ccc(Cl)cc2Cl)CC1` (stereo not drawn) were, in that order, 262 nM, > 10000 nM and 1040 nM.
The like results for `Cc1ccccc1C(c1ccc(Cl)cc1)N1CCN(C(=O)NC(C)(C)C)CC1` (stereo not drawn) were, in that order, 680 nM, > 10000 nM and 334 nM.
On to `O=C(C1CCCCC1)N1CCN(C(c2ccc(Cl)cc2)c2ccc(Cl)cc2)CC1`, for which the IC50 at Cannabinoid receptor 1 [1] came out at 1390 nM.
The same measure, in the same setting: for `CCCCCC(=O)N1CCN(C(c2ccc(Cl)cc2)c2ccc(Cl)cc2Cl)CC1` (stereo not drawn) the value was 257 nM.
For `CC(C)(C)NC(=O)N1CCN(C(c2ccc(Cl)cc2)c2ccccc2Cl)CC1` (stereo not drawn), the IC50 on Cannabinoid receptor 1 [1] is 122 nM; at Cannabinoid receptor 2, 4820 nM; against Cannabinoid receptor 1 [2], 443 nM.
The like results for `O=C(NC1CCCCC1)N1CCN(C(c2ccc(Cl)cc2)c2ccccc2C(F)(F)F)CC1` (stereo not drawn) were, in that order, 163 nM, > 10000 nM and 186 nM.
For `O=C(NC1CCCCC1)N1CCN(C(c2ccc(Cl)cc2)c2ccc(Cl)cc2Cl)CC1` (stereo not drawn) the same measures were 104 nM, > 10000 nM and 367 nM.
`O=C(NCC1CCCCC1)N1CCN(C(c2ccc(Cl)cc2)c2cccc(Cl)c2Cl)CC1` (stereo not drawn) showed an IC50 on Cannabinoid receptor 1 [1] of 2000 nM.
`O=C(NC1CCCCCC1)N1CCN(C(c2ccc(Cl)cc2)c2ccccc2C(F)(F)F)CC1` (stereo not drawn): the IC50 at Cannabinoid receptor 1 [1] is 141 nM; at Cannabinoid receptor 2, > 10000 nM; on Cannabinoid receptor 1 [2], 204 nM.
Turning to `O=C(NC1CCCCC1)C(=O)N1CCN(C(c2ccc(Cl)cc2)c2ccccc2Cl)CC1` (stereo not drawn), the IC50 on Cannabinoid receptor 1 [1] was determined as 226 nM.
Take `O=C(NC1CCCCCC1)N1CCN(C(c2ccc(Cl)cc2)c2ccccc2Cl)CC1` (stereo not drawn): the IC50 is 66.5 nM on Cannabinoid receptor 1 [1], > 10000 nM on Cannabinoid receptor 2 and 226 nM at Cannabinoid receptor 1 [2].
With `CCCCCC(=O)N1CCN(C(c2ccc(Cl)cc2)c2ccc(Cl)cc2)CC1`, on Cannabinoid receptor 1 [1], the IC50 was determined as 1150 nM.
The same measure, in the same setting: for `CC(C)(C)NC(=O)N1CCN(C(c2ccc(Cl)cc2)c2ccc(Cl)cc2Cl)CC1` (stereo not drawn) the value was 2000 nM.
`Cc1ccccc1C(c1ccc(Cl)cc1)N1CCN(C(=O)NC2CCCCC2)CC1` (stereo not drawn): the IC50 is 248 nM on Cannabinoid receptor 1 [1], > 10000 nM at Cannabinoid receptor 2 and 195 nM on Cannabinoid receptor 1 [2].
Turning to `CC(C)(C)NC(=O)N1CCN(C(c2ccc(Cl)cc2)c2cccc(Cl)c2Cl)CC1` (stereo not drawn), the IC50 on Cannabinoid receptor 1 [1] was 783 nM; at Cannabinoid receptor 2, > 10000 nM; against Cannabinoid receptor 1 [2], 316 nM.
The like results for `CC(C)(C)NC(=O)N1CCN(C(c2ccc(Br)cc2)c2ccccc2Cl)CC1` (stereo not drawn) were, in that order, 237 nM, 4950 nM and 286 nM.
With `O=C(NCC1CCCCC1)N1CCN(C(c2ccc(Cl)cc2)c2ccccc2C(F)(F)F)CC1` (stereo not drawn), the IC50 on Cannabinoid receptor 1 [1] is 526 nM; on Cannabinoid receptor 2, > 10000 nM; against Cannabinoid receptor 1 [2], 798 nM.
The like results for `Cc1ccccc1C(c1ccc(Cl)cc1)N1CCN(C(=O)NCC2CCCCC2)CC1` (stereo not drawn) were, in that order, 291 nM, > 10000 nM and 340 nM.
The like results for `O=C(NC1CCCCC1)N1CCN(C(c2ccc(Br)cc2)c2ccccc2Cl)CC1` (stereo not drawn) were, in that order, 103 nM, > 10000 nM and 62.8 nM.
The molecule `O=C(C1CCC1)N1CCN(C(c2ccc(Cl)cc2)c2ccc(Cl)cc2)CC1` showed a half-inhibitory concentration (IC50) at Cannabinoid receptor 1 [1] of 1070 nM.
With `O=C(NCC1CCCCC1)N1CCN(C(c2ccc(Cl)cc2)c2ccccc2Cl)CC1` (stereo not drawn), the values for the IC50 at Cannabinoid receptor 1 [1], at Cannabinoid receptor 2 and on Cannabinoid receptor 1 [2] were 189 nM, > 10000 nM and 273 nM, respectively.
`O=C(NC1CCCCC1)N1CCN(C(c2ccc(Cl)cc2)c2ccc(Cl)cc2)CC1`: the IC50 at Cannabinoid receptor 1 [1] amounted to 914 nM.
Regarding `O=C(NC1CCCCCC1)C(=O)N1CCN(C(c2ccc(Cl)cc2)c2ccccc2Cl)CC1` (stereo not drawn), the IC50 on Cannabinoid receptor 1 [1] was 229 nM.
On to `O=C(NC1CCCCCC1)N1CCN(C(c2ccc(Cl)cc2)c2ccc(Cl)cc2Cl)CC1` (stereo not drawn), for which the IC50 on Cannabinoid receptor 1 [1] was 89.2 nM; at Cannabinoid receptor 2, > 10000 nM; against Cannabinoid receptor 1 [2], 729 nM.
As to `O=C(NC1CCCCC1)N1CCN(C(c2ccc(Cl)cc2)c2cccc(Cl)c2Cl)CC1` (stereo not drawn), the half-inhibitory concentration (IC50) at Cannabinoid receptor 1 [1] was 186 nM; at Cannabinoid receptor 2 it was > 10000 nM; against Cannabinoid receptor 1 [2], 441 nM.
For `Cc1ccccc1C(c1ccc(Cl)cc1)N1CCN(C(=O)NC2CCCCCC2)CC1` (stereo not drawn) the same measures were 151 nM, > 10000 nM and 163 nM.
For the molecule `O=C(NC1CCCCCC1)N1CCN(C(c2ccc(Cl)cc2)c2cccc(Cl)c2Cl)CC1` (stereo not drawn), the concentration for half-maximal inhibition (IC50) at Cannabinoid receptor 1 [1] was 158 nM; at Cannabinoid receptor 2, > 10000 nM; against Cannabinoid receptor 1 [2], 424 nM.
